# Results collected from several papers.
# Protocols differ between the studies behind these lines.
# Observed: cell growth or viability
Compound,cell line,test,setting,measurement,value
CCOc1ccccc1-n1c(CN2CCNCC2)nc2ccc(F)cc2c1=O,PANC-1,ATP luminescence,72 h,IC50,40 nM
O=C(NCc1ccccc1)c1cn(Cc2ccc(C(F)(F)F)cc2)c2ccc(Oc3ccccc3)cc2c1=O,HCC1419,,72 h,CC50,> 50000 nM
O=C1c2ccccc2-c2c3c(cc4ccnc1c24)OCO3,MOLT-3,XTT,75 h,IC50,7900 nM
COc1cnc(OC)n2nc(NS(=O)(=O)c3c(OCC(F)F)cccc3C(F)(F)F)nc12,L02,CCK-8,"1.56 µM, 72 h",inhibition,0%
Cc1ncsc1-c1ccc([C@H](C)NC(=O)[C@@H]2C[C@@H](O)CN2C(=O)[C@@H](c2cc(N3CCC(CN4CCC(OC5CC(Oc6cc(N7C8CCC7CN(c7cc(-c9ccccc9O)nnc7N)C8)ccn6)C5)CC4)CC3)no2)C(C)C)cc1 (some centres unmarked),NCI-H1944,ATP luminescence,7 days,IC50,20.3 nM
N.N.[Cl][Pt][Cl],REH,ATP luminescence,72 h,IC50,780 nM
CC[C@@]1(O)C(=O)OCc2c1cc1n(c2=O)Cc2cc3ccccc3nc2-1,PANC-1,SRB,48 h,IC50,157 nM
CC[C@H](C)[C@@H]([C@@H](CC(=O)N1CCC[C@H]1[C@H](OC)[C@@H](C)C(=O)N[C@H](C)[C@@H](O)c1ccccc1)OC)N(C)C(=O)[C@@H](NC(=O)[C@@H](NC)C(C)C)C(C)C,L02,CCK-8,,IC50,25.3 nM
